Results on 19 compounds are retold here after ChEMBL document CHEMBL1143102, “Synthesis, radiofluorination, and in vitro evaluation of pyrazolo[1,5-a]pyridine-based dopamine D4 receptor ligands: discovery of an inverse agonist radioligand for PET” (J Med Chem, 2008).

For series [1], the target named is T1, D(2) dopamine receptor (Homo sapiens, UniProt P14416). The experiment in a line: Displacement of [3H]spiperone from cloned human dopamine D2L receptor expressed in CHO cells. Type of series: cell-based. (Loss of bound radioactivity is the signal in a displacement assay; it reports binding, not function.)
In series [2] the target is T1, D(2) dopamine receptor. The experiment in a line: Displacement of [3H]spiperone from cloned human dopamine D2S receptor expressed in CHO cells. Type of series: cell-based.
The next series addresses D(3) dopamine receptor (Homo sapiens, UniProt P35462). In words: Displacement of [3H]spiperone from cloned human dopamine D3 receptor expressed in CHO cells. Type of series: cell-based.
Series [3] can be described thus: Displacement of [3H]spiperone from cloned human dopamine D4.4 receptor expressed in CHO cells. In kind it is cell-based.
The target in the next series is D(1A) dopamine receptor (Sus scrofa, UniProt P50130). The experiment in a line: Displacement of [3H][…] from dopamine D1 receptor in pig striatal membrane. Type of series: cell membranes, Striatum.
A short description of series [4]: Displacement of [3H]8-OH-DPAT from 5HT1A receptor in pig cortical membranes. In kind it is cell membranes, Sus scrofa. An outline of the steps: (§1)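 Competition binding on porcine cortical membranes. Radioligands, each at 0.5 nM final: [3H]8-OH-DPAT for 5-HT1A, [3H]ketanserin for 5-HT2, [3H]prazosin for α1.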
Series [5] deals with 5-hydroxytryptamine receptor 2A (Sus scrofa, UniProt P50129). The experiment in a line: Displacement of [3H]ketanserin from 5HT2 receptor in pig cortical membranes. Type of series: cell membranes. An outline of the steps: as §1
A short description of series [6]: Displacement of [3H]prazosin from adrenergic alpha1 receptor in pig cortical membranes. In kind it is cell membranes, Sus scrofa. In a few lines: as §1
For series [7], the species on record is Homo sapiens. In words: Selectivity for human dopamine D4.4 receptor over human dopamine D2L receptor.
The species entered for series [8] is Homo sapiens. In words: Selectivity for human dopamine D4.4 receptor over human dopamine D2S receptor.
For series [9], the species on record is Homo sapiens. In words: Selectivity for human dopamine D4.4 receptor over human dopamine D3 receptor.
A short description of series [10]: Agonist activity at rat dopamine D4.2 receptor expressed in CHO10001A cells assessed as incorporation of [3H]thymidine relative to quinpirole. In kind it is functional.
A short description of series [11]: Agonist activity at rat dopamine D4.2 receptor expressed in CHO10001A cells assessed as incorporation of [3H]thymidine. In kind it is functional, cell-based.
The nature of series [12]: Stability in human serum at 37 degC after 90 mins. To be noted: read-out: Stability. In kind it is ADME, cell-free. In a few lines:
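PBS-formulated 18F-labeled compound (20 µL, 250 MBq/mL) is added to 200 µL human serum and incubated at 37 °C for up to 90 min. The percentage of intact radioligand is reported.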

Series [13] is described as follows: Lipophilicity, log D at pH 7.4. In kind it is physicochemical. The conditions noted are these: buffer. An outline of the steps:
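Shake-flask partition of about 25 kBq 18F-labeled compound between 1-octanol and PBS pH 7.4, mixed 3 min at room temperature and centrifuged. Triplicate 100 µL samples of each phase are gamma-counted. log D7.4 = log(cpm octanol/cpm buffer), from 2–3 independent experiments in triplicate, mean ± SD.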

The target in series [14] is T2, D(4) dopamine receptor (Rattus norvegicus) (UniProt P30729).
T2 sequence (whole entry): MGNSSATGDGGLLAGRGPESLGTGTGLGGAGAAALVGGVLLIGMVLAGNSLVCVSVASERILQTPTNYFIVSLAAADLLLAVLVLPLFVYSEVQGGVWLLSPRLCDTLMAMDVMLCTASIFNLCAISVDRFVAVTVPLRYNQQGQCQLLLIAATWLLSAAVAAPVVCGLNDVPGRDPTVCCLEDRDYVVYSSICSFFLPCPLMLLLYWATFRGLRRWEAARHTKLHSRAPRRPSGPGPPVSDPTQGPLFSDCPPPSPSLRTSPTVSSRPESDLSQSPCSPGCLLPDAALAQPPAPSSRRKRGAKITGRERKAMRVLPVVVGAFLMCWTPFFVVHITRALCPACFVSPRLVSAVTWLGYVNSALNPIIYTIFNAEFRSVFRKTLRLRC
In words: Displacement of 2-[4-(2-(2-[18F]fluoroethoxy)phenyl)piperazin-1-ylmethyl]pyrazolo[1,5-alpha]pyridine from dopamine D4 receptor in Sprague-Dawley rat brain. In a few lines: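 In vitro autoradiography on 20 µm coronal brain cryosections from female Sprague–Dawley rats. Sections are preincubated 2 × 5 min, then incubated 60 min at room temperature with 110 kBq/mL [18F] radioligand, ± competitor (1 µM). Buffer: Tris-HCl, NaCl, EDTA, MgCl2 pH 7.4, with 0.5 µM DTG and 0.1 µM pindolol. Sections are washed cold, imaged by real-time autoradiography, and ROI intensities (cpm/mm2) are defined by HE counterstaining.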

Each structure is given as a SMILES string. Bounds are passed on as bounds.

T1 sequence (P14416 whole entry): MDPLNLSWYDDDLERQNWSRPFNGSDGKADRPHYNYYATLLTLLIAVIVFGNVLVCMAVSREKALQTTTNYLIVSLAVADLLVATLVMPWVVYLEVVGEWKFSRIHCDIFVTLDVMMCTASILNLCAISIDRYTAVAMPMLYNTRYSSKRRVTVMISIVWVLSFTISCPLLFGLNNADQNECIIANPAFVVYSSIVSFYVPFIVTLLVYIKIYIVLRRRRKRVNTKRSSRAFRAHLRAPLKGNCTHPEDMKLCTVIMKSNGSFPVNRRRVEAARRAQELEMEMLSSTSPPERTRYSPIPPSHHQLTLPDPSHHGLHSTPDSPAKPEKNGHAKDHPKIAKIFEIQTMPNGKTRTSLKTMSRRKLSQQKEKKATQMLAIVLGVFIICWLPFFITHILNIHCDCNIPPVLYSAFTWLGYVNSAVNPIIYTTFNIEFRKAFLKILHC
D(1A) dopamine receptor, sequence (P50130 whole entry): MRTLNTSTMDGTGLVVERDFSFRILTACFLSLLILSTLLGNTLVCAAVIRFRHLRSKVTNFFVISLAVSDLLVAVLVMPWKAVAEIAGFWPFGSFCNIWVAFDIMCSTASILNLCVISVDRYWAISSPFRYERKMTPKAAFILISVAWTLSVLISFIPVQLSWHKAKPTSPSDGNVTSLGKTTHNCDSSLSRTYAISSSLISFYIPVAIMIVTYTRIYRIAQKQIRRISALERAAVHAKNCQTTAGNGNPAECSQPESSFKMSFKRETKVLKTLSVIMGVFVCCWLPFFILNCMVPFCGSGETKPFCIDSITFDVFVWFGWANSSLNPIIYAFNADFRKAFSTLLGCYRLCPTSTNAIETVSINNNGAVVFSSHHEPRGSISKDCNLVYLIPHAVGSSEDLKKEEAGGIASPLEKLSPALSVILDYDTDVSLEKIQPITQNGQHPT
5-hydroxytryptamine receptor 2A, sequence (P50129 whole entry): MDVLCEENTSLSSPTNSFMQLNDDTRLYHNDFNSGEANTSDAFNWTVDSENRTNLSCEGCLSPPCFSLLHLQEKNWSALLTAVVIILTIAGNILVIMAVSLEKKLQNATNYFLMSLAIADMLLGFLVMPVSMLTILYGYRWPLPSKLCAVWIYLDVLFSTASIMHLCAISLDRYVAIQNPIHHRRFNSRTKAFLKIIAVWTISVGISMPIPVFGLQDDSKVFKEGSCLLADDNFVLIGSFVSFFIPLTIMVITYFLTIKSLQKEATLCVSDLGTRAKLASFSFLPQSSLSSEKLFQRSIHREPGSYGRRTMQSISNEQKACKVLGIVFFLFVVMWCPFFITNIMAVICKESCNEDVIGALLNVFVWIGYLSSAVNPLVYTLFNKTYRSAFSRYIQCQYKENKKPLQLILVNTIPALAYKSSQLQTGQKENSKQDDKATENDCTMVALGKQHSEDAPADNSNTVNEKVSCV
D(3) dopamine receptor, sequence (P35462 whole entry): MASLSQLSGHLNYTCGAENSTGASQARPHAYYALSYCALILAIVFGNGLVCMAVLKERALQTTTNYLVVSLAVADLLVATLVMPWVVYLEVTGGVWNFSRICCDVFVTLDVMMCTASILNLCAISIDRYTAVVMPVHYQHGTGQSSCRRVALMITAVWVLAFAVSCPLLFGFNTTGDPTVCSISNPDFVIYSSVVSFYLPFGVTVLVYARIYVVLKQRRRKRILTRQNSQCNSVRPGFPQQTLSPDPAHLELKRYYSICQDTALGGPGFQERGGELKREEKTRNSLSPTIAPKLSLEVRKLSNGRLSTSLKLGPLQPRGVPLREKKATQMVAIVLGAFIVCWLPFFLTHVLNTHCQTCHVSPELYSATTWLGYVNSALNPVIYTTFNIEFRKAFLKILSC

For `FCCOc1ccc(N2CCN(Cc3cnn4ccccc34)CC2)cc1`, the inhibition constant Ki (as a rule, the dissociation constant of the complex between target and ligand, obtained from inhibition or displacement) worked out at 66 µM at D(2) dopamine receptor [1]; 79 µM at D(2) dopamine receptor [2]; 8.7 µM at D(3) dopamine receptor; 0.028 µM in series [3]; 33 µM at D(1A) dopamine receptor; 13 µM in [4]. The Ki in [5] turned out to be 14 µM; in series [6] it was 4.5 µM. Also, the Ratio Ki in the series listed under Homo sapiens [7] amounted to 2360; in the series filed under Homo sapiens [8] it was 2820; in the series filed under Homo sapiens [9], 311. Moreover, the Efficacy in series [10] is recorded as -41%. In addition, in series [11], the EC50 (in general, the concentration giving half of the maximal effect) worked out at 0.018 µM.
Regarding `Brc1cccc(N2CCN(Cc3cc4ccccn4n3)CC2)n1`, the inhibition constant (Ki) is 0.88 µM at D(2) dopamine receptor [1]; 0.55 µM at D(2) dopamine receptor [2]; 0.93 µM on D(3) dopamine receptor; 0.0079 µM in [3]; 18 µM at D(1A) dopamine receptor; 0.36 µM in series [4]. Also, the Ki in series [5] was found to be 4.4 µM; in series [6], 0.24 µM.
Take `FCCOc1ccccc1N1CCN(Cc2cnn3ccccc23)CC1`: the Ki at D(2) dopamine receptor [1] is 0.15 µM; at D(2) dopamine receptor [2] it was 0.18 µM; at D(3) dopamine receptor, 0.32 µM; in series [3], 0.0016 µM; at D(1A) dopamine receptor, 2.5 µM; in series [4] it was 0.12 µM. Besides, the figures for the Ki in series [5] and in [6] were 2.9 µM and 0.0054 µM, respectively. In addition, the Efficacy in series [10] was determined as 71%. Further, the EC50 in series [11] turned out to be 0.001 µM.
For `FCCOc1ccccc1N1CCN(Cc2cc3ccccn3n2)CC1`, the inhibition constant Ki at D(2) dopamine receptor [1] came out at 0.046 µM; at D(2) dopamine receptor [2], 0.079 µM; on D(3) dopamine receptor, 0.94 µM; in series [3], 0.0013 µM; at D(1A) dopamine receptor it was 4.8 µM; in series [4] it was 5.7 µM. The figures for the inhibitory constant (Ki) in series [5] and in [6] were 13 µM and 0.04 µM, respectively. The figures for the Ratio Ki in the series filed under Homo sapiens [7], in the series filed under Homo sapiens [8] and in the series filed under Homo sapiens [9] were 35, 61 and 723, respectively. In addition, the Efficacy in series [10] turned out to be 49%. For the same compound, the half-maximal effective concentration (EC50) in [11] came out at 0.0008 µM.
Turning to `[18F]c1cccc(N2CCN(Cc3cnn4ccccc34)CC2)n1`, in series [12], the remaining at 1.5 h is > 98%. The log distribution coefficient (logD) (in general, the decadic logarithm of the distribution of all forms, ionised or not, between an organic phase and buffer at a given pH) in [13] worked out at 1.98.
With `Brc1cccc(N2CCN(Cc3cnn4ccccc34)CC2)n1`, the Ki came out at 0.21 µM on D(2) dopamine receptor [1]; 0.15 µM on D(2) dopamine receptor [2]; 0.41 µM on D(3) dopamine receptor; 0.0026 µM in series [3]; 3.9 µM at D(1A) dopamine receptor; 0.12 µM in [4]. Also, the inhibition constant (Ki) was determined as 1.2 µM in series [5] and 0.021 µM in series [6].
Turning to `[18F]CCOc1ccc(N2CCN(Cc3cnn4ccccc34)CC2)cc1`, the remaining at 1.5 h in series [12] was > 96%. In series [13], this compound came in with a logD of 2.12.
In the case of `[18F]CCOc1ccc(N2CCN(Cc3cc4ccccn4n3)CC2)cc1`, the remaining at 1.5 h in [12] is > 99%. Besides, in [13], the logD was 1.99.
Take `Clc1ccc(N2CCN(Cc3cnn4ccccc34)CC2)cc1` [FAUC 113]: the Ki in [3] was 0.0058 µM; in [4] it was 1.4 µM; in series [6], 0.24 µM. In addition, the Efficacy in [10] is reported as 26%.
Regarding `Clc1ccc(N2CCN(Cc3cc4ccccn4n3)CC2)cc1`, the Ki in [3] is 0.0022 µM; in series [4], 1.7 µM; in series [6], 0.27 µM. In addition, the Ratio Ki stood at 1550 in the series filed under Homo sapiens [7], 2860 in the series filed under Homo sapiens [8] and 2410 in the series listed under Homo sapiens [9]. Also, in [10], the Efficacy was <3%. The compound further gave an Activity in [14] of 78%.
Consider `Oc1ccccc1N1CCN(Cc2cnn3ccccc23)CC1`, for which the inhibition constant (Ki) on D(2) dopamine receptor [1] came to 4.5 µM; at D(2) dopamine receptor [2] it was 4.7 µM; on D(3) dopamine receptor, 2.2 µM; in series [3] it was 0.044 µM; at D(1A) dopamine receptor, 2.8 µM; in series [4], 0.68 µM. Also, the Ki in [5] amounted to 1.5 µM; in series [6], 0.026 µM.
As for `Fc1cccc(N2CCN(Cc3cnn4ccccc34)CC2)n1`, the Ki at D(2) dopamine receptor [1] is 0.33 µM; at D(2) dopamine receptor [2], 0.22 µM; on D(3) dopamine receptor it was 0.59 µM; in [3], 0.0088 µM; at D(1A) dopamine receptor, 7.3 µM; in series [4], 0.29 µM. For the same compound, the Ki is 5.4 µM in series [5] and 0.087 µM in series [6]. Further, the Ratio Ki in the series listed under Homo sapiens [7] was 38; in the series listed under Homo sapiens [8], 25; in the series filed under Homo sapiens [9] it was 67.
On to `CCc1cc(Cl)c(OC)c(C(=O)NC[C@@H]2CCCN2CC)c1O`, for which the Activity in series [14] was found to be 65%.
`Fc1cccc(N2CCN(Cc3cc4ccccn4n3)CC2)n1`: the Ki at D(2) dopamine receptor [1] was 3.4 µM; at D(2) dopamine receptor [2], 1.7 µM; at D(3) dopamine receptor, 3.4 µM; in series [3], 0.024 µM; on D(1A) dopamine receptor it was 30 µM; in [4], 1.2 µM. In addition, the values for the inhibition constant Ki in series [5] and in [6] were 9.7 µM and 0.91 µM, respectively. The Ratio Ki was 142 in the series filed under Homo sapiens [7], 71 in the series listed under Homo sapiens [8] and 142 in the series filed under Homo sapiens [9].
In the case of `[18F]CCOc1ccccc1N1CCN(Cc2cnn3ccccc23)CC1`, in series [13], the logD amounted to 2.15.
With `CCCN1CCC[C@@H]2Cc3n[nH]cc3C[C@H]21` [QUINPIROLE], in series [11], the EC50 is 0.0071 µM.
As for `FCCOc1ccc(N2CCN(Cc3cc4ccccn4n3)CC2)cc1`, the Ki at D(2) dopamine receptor [1] is 30 µM; at D(2) dopamine receptor [2], 50 µM; on D(3) dopamine receptor, 15 µM; in series [3], 0.013 µM; at D(1A) dopamine receptor, 29 µM; in [4], 1.4 µM. The Ki in series [5] is 5.5 µM; in [6] it was 4.1 µM. Moreover, the Ratio Ki was 2310 in the series listed under Homo sapiens [7], 3850 in the series filed under Homo sapiens [8] and 1150 in the series listed under Homo sapiens [9]. In addition, in series [10], the Efficacy was -37%. Moreover, the EC50 in series [11] was found to be 0.0091 µM.
For `[18F]c1cccc(N2CCN(Cc3cc4ccccn4n3)CC2)n1`, the remaining at 1.5 h in series [12] was > 99%. In series [13], this compound yielded a logD of 1.78.
`Oc1ccc(N2CCN(Cc3cnn4ccccc34)CC2)cc1`: the Ki at D(2) dopamine receptor [1] worked out at 6.1 µM; on D(2) dopamine receptor [2], 87 µM; at D(3) dopamine receptor, 3.4 µM; in series [3], 0.02 µM; on D(1A) dopamine receptor, 9.9 µM; in series [4] it was 12 µM. Moreover, the Ki in series [5] worked out at 24.7 µM; in [6] it was 0.082 µM.
